ChEMBL document CHEMBL1142744 (Bioorg Med Chem Lett, 2005)

Key:
[1] = target: Neuronal acetylcholine receptor; alpha2/beta4 (Rattus norvegicus, UniProt P12389+P12392); assay: In vitro binding affinity towards rat Nicotinic acetylcholine receptor alpha2-beta4 using 0.5 nM [3H]epibatidine; assay type: protein-complex assay
[2] = target: Neuronal acetylcholine receptor; alpha4/beta2 (Rattus norvegicus, UniProt P09483+P12390); assay: In vitro binding affinity towards rat Nicotinic acetylcholine receptor alpha4-beta2 using 0.5 nM [3H]epibatidine; assay type: protein-complex assay
Method in brief: (§1)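 Stably transfected cell lines, each expressing one rat nAChR subtype (α4β2 or α4β4), were used. Ki was derived from the radioligand Kd for each subtype.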

[3] = target: Neuronal acetylcholine receptor; alpha4/beta4 (Rattus norvegicus, UniProt P09483+P12392); assay: In vitro binding affinity towards rat Nicotinic acetylcholine receptor alpha4-beta4 using 0.5 nM [3H]epibatidine; assay type: protein-complex assay; method in brief: as §1
[4] = target: Neuronal acetylcholine receptor; alpha2/beta2 (Rattus norvegicus, UniProt P12389+P12390); assay: In vitro binding affinity towards rat Nicotinic acetylcholine receptor alpha2-beta2 using 0.5 nM [3H]epibatidine; assay type: protein-complex assay
[5] = target: Neuronal acetylcholine receptor; alpha3/beta4 (Rattus norvegicus) (UniProt P04757+P12392); assay: Agonistic activity as [86Rb+] efflux from KXalpha-3-beta-4R2 cells expressing rat Nicotinic acetylcholine receptor at 100 uM; assay type: functional
Method in brief: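 KXα3β4R2 cells stably expressing functional rat α3β4 receptors were used. Agonism was read as stimulated 86Rb+ efflux in the presence of compound at 100 µM.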

[6] = target: Neuronal acetylcholine receptor; alpha3/beta4 (Rattus norvegicus, UniProt P04757+P12392); assay: In vitro binding affinity towards rat Nicotinic acetylcholine receptor alpha3-beta4 using 0.5 nM [3H]epibatidine; assay type: protein-complex assay
[7] = target: Neuronal acetylcholine receptor; alpha3/beta2 (Rattus norvegicus, UniProt P04757+P12390); assay: In vitro binding affinity towards rat Nicotinic acetylcholine receptor alpha3-beta2 using 0.5 nM [3H]epibatidine; assay type: protein-complex assay
Sequence of Neuronal acetylcholine receptor; alpha3/beta2 (P04757 whole entry): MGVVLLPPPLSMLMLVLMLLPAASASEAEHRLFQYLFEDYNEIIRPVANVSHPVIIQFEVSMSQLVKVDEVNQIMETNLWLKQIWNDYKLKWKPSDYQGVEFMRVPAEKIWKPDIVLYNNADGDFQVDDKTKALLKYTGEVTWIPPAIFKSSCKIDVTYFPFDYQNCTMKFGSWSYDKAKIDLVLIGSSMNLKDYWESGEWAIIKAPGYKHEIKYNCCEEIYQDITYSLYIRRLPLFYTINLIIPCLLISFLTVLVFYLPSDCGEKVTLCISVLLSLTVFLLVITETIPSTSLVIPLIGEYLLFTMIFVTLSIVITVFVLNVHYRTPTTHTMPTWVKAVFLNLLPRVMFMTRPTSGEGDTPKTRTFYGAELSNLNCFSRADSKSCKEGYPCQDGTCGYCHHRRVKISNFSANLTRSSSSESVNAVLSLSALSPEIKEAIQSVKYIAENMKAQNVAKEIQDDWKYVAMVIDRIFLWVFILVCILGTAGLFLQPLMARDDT
Sequence of Neuronal acetylcholine receptor; alpha3/beta2 (P12390 whole entry): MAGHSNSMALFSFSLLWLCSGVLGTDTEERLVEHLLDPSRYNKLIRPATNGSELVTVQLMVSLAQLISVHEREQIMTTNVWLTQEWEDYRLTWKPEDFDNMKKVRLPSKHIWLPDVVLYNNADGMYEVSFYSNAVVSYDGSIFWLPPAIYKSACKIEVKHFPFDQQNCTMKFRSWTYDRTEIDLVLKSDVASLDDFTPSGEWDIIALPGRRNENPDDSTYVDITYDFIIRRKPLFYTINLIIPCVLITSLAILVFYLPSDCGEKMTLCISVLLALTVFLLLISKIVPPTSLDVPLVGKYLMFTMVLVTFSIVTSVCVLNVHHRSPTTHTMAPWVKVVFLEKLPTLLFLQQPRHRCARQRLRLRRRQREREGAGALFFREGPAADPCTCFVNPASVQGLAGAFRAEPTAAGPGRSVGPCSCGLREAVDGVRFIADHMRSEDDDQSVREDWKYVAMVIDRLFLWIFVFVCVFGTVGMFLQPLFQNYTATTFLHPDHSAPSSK

Sequence of Neuronal acetylcholine receptor; alpha2/beta4 (P12389 whole entry): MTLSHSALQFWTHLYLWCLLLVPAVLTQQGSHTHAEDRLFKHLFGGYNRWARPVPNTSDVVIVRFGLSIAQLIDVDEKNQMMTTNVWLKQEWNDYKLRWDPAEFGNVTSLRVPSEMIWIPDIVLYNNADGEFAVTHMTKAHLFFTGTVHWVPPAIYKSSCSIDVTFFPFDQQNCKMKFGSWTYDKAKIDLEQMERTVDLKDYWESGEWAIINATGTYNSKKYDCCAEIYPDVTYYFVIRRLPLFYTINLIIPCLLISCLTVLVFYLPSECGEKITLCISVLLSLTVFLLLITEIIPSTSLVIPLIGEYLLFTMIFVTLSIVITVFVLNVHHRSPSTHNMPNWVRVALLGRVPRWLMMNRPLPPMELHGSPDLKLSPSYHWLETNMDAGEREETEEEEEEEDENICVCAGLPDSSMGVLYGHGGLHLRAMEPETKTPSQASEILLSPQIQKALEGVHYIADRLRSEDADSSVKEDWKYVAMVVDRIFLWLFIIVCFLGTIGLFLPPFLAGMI
Sequence of Neuronal acetylcholine receptor; alpha2/beta4 (P12392 whole entry): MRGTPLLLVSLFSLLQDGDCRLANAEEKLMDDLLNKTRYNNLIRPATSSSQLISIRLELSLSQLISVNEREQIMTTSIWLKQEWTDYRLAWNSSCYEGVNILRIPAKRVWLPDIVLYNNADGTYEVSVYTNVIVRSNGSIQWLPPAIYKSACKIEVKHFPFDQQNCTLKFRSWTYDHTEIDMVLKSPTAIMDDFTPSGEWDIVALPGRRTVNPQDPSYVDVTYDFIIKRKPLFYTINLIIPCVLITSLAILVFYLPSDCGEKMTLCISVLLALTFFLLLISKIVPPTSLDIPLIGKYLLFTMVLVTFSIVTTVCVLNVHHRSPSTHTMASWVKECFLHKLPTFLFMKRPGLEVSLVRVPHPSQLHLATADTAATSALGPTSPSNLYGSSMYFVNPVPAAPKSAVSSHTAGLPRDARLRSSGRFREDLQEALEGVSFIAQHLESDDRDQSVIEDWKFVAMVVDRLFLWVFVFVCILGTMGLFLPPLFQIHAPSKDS
Sequence of Neuronal acetylcholine receptor; alpha2/beta2 (P12389 whole entry): as the sequence (P12389 whole entry) above
Sequence of Neuronal acetylcholine receptor; alpha2/beta2 (P12390 whole entry): as the sequence (P12390 whole entry) above
Sequence of Neuronal acetylcholine receptor; alpha4/beta2 (P09483 whole entry): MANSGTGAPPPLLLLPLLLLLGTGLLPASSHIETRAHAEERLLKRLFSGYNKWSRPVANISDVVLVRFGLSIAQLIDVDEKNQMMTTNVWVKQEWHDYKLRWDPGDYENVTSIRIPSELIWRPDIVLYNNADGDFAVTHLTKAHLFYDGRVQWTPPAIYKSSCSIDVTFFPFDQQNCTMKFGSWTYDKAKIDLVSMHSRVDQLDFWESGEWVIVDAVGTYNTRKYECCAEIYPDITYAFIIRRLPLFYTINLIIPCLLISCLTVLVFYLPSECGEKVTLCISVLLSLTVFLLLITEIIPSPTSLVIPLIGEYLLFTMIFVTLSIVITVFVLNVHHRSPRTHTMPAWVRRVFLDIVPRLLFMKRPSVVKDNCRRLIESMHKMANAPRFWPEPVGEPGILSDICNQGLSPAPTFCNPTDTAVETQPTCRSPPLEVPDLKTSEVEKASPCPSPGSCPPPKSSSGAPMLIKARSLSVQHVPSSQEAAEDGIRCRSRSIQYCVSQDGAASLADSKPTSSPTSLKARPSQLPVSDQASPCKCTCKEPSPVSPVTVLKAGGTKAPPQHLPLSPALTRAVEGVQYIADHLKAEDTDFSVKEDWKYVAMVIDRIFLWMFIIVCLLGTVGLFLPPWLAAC
Sequence of Neuronal acetylcholine receptor; alpha4/beta2 (P12390 whole entry): as the sequence (P12390 whole entry) above
Sequence of Neuronal acetylcholine receptor; alpha4/beta4 (P09483 whole entry): as the sequence (P09483 whole entry) above
Sequence of Neuronal acetylcholine receptor; alpha4/beta4 (P12392 whole entry): as the sequence (P12392 whole entry) above
Sequence of Neuronal acetylcholine receptor; alpha3/beta4 (P04757 whole entry): as the sequence (P04757 whole entry) above
Sequence of Neuronal acetylcholine receptor; alpha3/beta4 (P12392 whole entry): as the sequence (P12392 whole entry) above

| SMILES | Ki [1] | Ki [2] | Ki [3] | Ki [4] | Stimulation [5] | Ki [6] | Ki [7] |
| --- | --- | --- | --- | --- | --- | --- | --- |
| Cc1cccc(-c2cc(C3CC4CCC3N4)cnc2F)c1 (stereo unspecified) | 31.3 nM | 0.898 nM | 36.7 nM | 1.11 nM | 0.1% | 2400 nM | 9.27 nM |
| Fc1ncc(C2CC3CCC2N3)cc1-c1ccc(Cl)cc1 (stereo unspecified) | 4.12 nM | 0.062 nM | 3.99 nM | 0.064 nM | 3.2% | 256 nM | 0.339 nM |
| CN1CCC[C@H]1c1cccnc1 |  |  |  |  | 100% |  |  |
| N#Cc1ccc(-c2cc(C3CC4CCC3N4)cnc2F)cc1 (stereo unspecified) | 3.67 nM | 0.039 nM | 3.6 nM | 0.066 nM | 36.8% | 289 nM | 0.351 nM |
| Clc1ncc(C2CC3CCC2N3)cc1-c1ccccc1 (stereo unspecified) | 0.47 nM | 0.039 nM | 1.15 nM | 0.037 nM | 6.1% | 24 nM | 0.122 nM |
| Clc1ccc(C2CC3CCC2N3)cn1 (racemic) |  |  |  |  | 112% |  |  |
| Fc1ccc(-c2cc(C3CC4CCC3N4)cnc2F)cc1 (stereo unspecified) | 6.12 nM | 0.078 nM | 6.42 nM | 0.079 nM | 3.6% | 405 nM | 0.504 nM |
| Cc1ccc(-c2cc(C3CC4CCC3N4)cnc2Cl)cc1 (stereo unspecified) | 5.26 nM | 0.058 nM | 4.75 nM | 0.044 nM | 3.8% | 429 nM | 0.171 nM |
| CN1C2CCC1C(c1cnc(Cl)c(-c3ccccc3)c1)C2 (stereo unspecified) | 0.24 nM | 0.032 nM | 1.57 nM | 0.053 nM | 3.9% | 15.4 nM | 0.158 nM |
| COc1ccc(-c2cc(C3CC4CCC3N4)cnc2Cl)cc1 (stereo unspecified) | 0.862 nM | 0.034 nM | 1.57 nM | 0.04 nM | 3.1% | 54.5 nM | 0.1 nM |
| Fc1ncc(C2CC3CCC2N3)cc1-c1ccccc1 (stereo unspecified) | 16.6 nM | 0.733 nM | 26 nM | 0.643 nM | 0.4% | 947 nM | 3.54 nM |
| Fc1ncc(C2CC3CCC2N3)cc1-c1ccc(Cl)c(Cl)c1 (stereo unspecified) | 6.99 nM | 0.28 nM | 7.36 nM | 0.245 nM | 2.7% | 334 nM | 2.31 nM |
| Cc1cc(-c2cc(C3CC4CCC3N4)cnc2F)ccc1F (stereo unspecified) | 60.1 nM | 1.26 nM | 67.6 nM | 1.54 nM | 0.7% | 2940 nM | 8.84 nM |
| Cc1ccc(-c2cc(C3CC4CCC3N4)cnc2F)cc1 (stereo unspecified) | 0.541 nM | 0.028 nM | 1.22 nM | 0.035 nM | 1% | 29 nM | 0.078 nM |
